As a reminder, the IC50 is the concentration that inhibits the measured activity by half.

One assay concerns PC-3. Description: Cytotoxicity against human PC3 cells assessed as cell growth inhibition after 24 hrs by MTT assay. Format: functional, cell-based. As to conditions: PC-3, 24 h. The method, boiled down:
(§1)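 Cells seeded 24 h in RPMI 1640 + 10% FBS. RWPE-1 was kept in K-SFM with bovine pituitary extract and EGF. Cells then exposed to compounds for 24 h at 37 °C, 5% CO2, with DMSO vehicle and docetaxel as positive control. MTT added for 4 h, absorbance read at 570 nm. Triplicate runs, IC50 reported as mean of three experiments.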
For orientation: Tetrazolium assays rely on reduction of a dye to a coloured formazan, in cell work by metabolically active cells.

Another assay concerns RWPE-1. Put plainly: Cytotoxicity against human RWPE1 cells assessed as cell growth inhibition after 24 hrs by MTT assay. Format: cell-based. As to conditions: RWPE-1, 24 h. Summed up: as §1
The next assay deals with MDA-MB-231. Description: Cytotoxicity against human MDA-MB-231 cells assessed as cell growth inhibition after 24 hrs by MTT assay. It is filed as functional, cell-based. As to conditions: MDA-MB-231, 24 h. Summed up: as §1
A further assay relates to K562. Description: Cytotoxicity against human K562 cells assessed as cell growth inhibition after 24 hrs by MTT assay. Format: functional, cell-based. As to conditions: K562, 24 h. Summed up: as §1
In the next assay the test system is HeLa. Put plainly: Cytotoxicity against human HeLa cells assessed as cell growth inhibition after 24 hrs by MTT assay. Format: functional, cell-based. The method, boiled down:
as §1

In a further assay the test system is DU-145. Description: Cytotoxicity against human DU145 cells assessed as cell growth inhibition after 24 hrs by MTT assay. Format: functional, cell-based. As to conditions: DU-145, 24 h. The method, boiled down: as §1
Another assay has as its system MCF7. Description: Cytotoxicity against human MCF7 cells assessed as cell growth inhibition after 24 hrs by MTT assay. Format: functional, cell-based. The note with it: MCF7, 24 h. The method, boiled down:
as §1

Some results are limits rather than exact numbers.

For `O[C@]1(c2ccccc2)C[C@@H](c2ccccc2)N2CCc3cc(OCc4ccccc4)c(OCc4ccccc4)cc3[C@@H]2C1`, the IC50 in the assay with PC-3, in the assay on RWPE-1, in the assay on MDA-MB-231, in the assay with K562, in the assay on HeLa and in the assay with DU-145 was more than 20 µM throughout. Also, in the assay on MCF7, the IC50 is more than 20 µM.

With `O[C@@]1(c2ccccc2)C[C@@H](c2ccccc2)N2CCc3cc(OCc4ccccc4)c(OCc4ccccc4)cc3[C@@H]2C1`, the IC50 in the assay on PC-3, with RWPE-1, in the assay on MDA-MB-231, with K562, in the assay with HeLa and with DU-145 was more than 20 µM in each case. In the assay with MCF7, the IC50 is more than 20 µM.

On to `C/C=C/C(=O)CC1c2cc(OCc3cc(C)cc(C)c3)c(OCc3cc(C)cc(C)c3)cc2CCN1C(=O)OC(C)(C)C` (stereo not drawn), for which the IC50 in the assay on PC-3, with RWPE-1, with MDA-MB-231, in the assay with K562, in the assay on HeLa and with DU-145 was more than 20 µM each time. In the assay on MCF7, the IC50 was more than 20 µM.

Take `O[C@H]1C[C@@H](c2ccccc2)N2CCc3cc(OCc4ccccc4)ccc3[C@@H]2C1`: the IC50 with PC-3, in the assay on RWPE-1, with MDA-MB-231, in the assay on K562, with HeLa and in the assay on DU-145 was more than 20 µM throughout. In the assay with MCF7, the IC50 is more than 20 µM.

As to `C[C@@H]1C[C@@](C)(O)C[C@H]2c3cc(OCc4ccc(Br)cc4)c(OCc4ccc(Br)cc4)cc3CCN12`, the IC50 in the assay with PC-3 is 0.79 µM; in the assay with RWPE-1, 2.95 µM; in the assay with MDA-MB-231 it was 1.2 µM; in the assay on K562, 1.79 µM; in the assay with HeLa, 1.88 µM; in the assay with DU-145, 1.97 µM. Also, the IC50 in the assay on MCF7 is 0.84 µM.

With `CC[C@@H]1CC(=O)C/C=C(/C)[C@H]2c3cc(OCc4ccccc4)c(OCc4ccccc4)cc3CCN12` (relative stereo), the concentration for half-maximal inhibition (IC50) with PC-3, with RWPE-1, with MDA-MB-231, in the assay on K562, with HeLa and in the assay on DU-145 was more than 20 µM in each case. For the same compound, the IC50 in the assay with MCF7 was more than 20 µM.

On to `C[C@]1(O)C[C@@H](c2ccccc2)N2CCc3cc(OCc4ccccc4)c(OCc4ccccc4)cc3[C@@H]2C1`, for which the IC50 in the assay on PC-3, in the assay on RWPE-1, in the assay with MDA-MB-231, in the assay on K562, with HeLa and with DU-145 was more than 20 µM throughout. In addition, the IC50 in the assay with MCF7 is more than 20 µM.

Turning to `O[C@H]1C[C@@H](c2ccc(-c3ccccc3)cc2)N2CCc3cc(OCc4ccccc4)c(OCc4ccccc4)cc3[C@@H]2C1`, the IC50 with PC-3, with RWPE-1, with MDA-MB-231, in the assay with K562, in the assay with HeLa and with DU-145 was more than 20 µM in each case. Further, the IC50 in the assay on MCF7 was more than 20 µM.

Turning to `CC[C@@H]1C[C@@H](O)C/C=C(/C)[C@H]2c3cc(OCc4ccccc4)c(OCc4ccccc4)cc3CCN12`, the IC50 with PC-3, with RWPE-1, in the assay on MDA-MB-231, in the assay with K562, with HeLa and in the assay with DU-145 was more than 20 µM in each case. Moreover, the IC50 with MCF7 was more than 20 µM.

In the case of `CCCCCC[C@@H]1C[C@@H](O)C[C@H]2c3cc(OCc4ccccc4)c(OCc4ccccc4)cc3CCN12`, the IC50 with PC-3, in the assay with RWPE-1, in the assay on MDA-MB-231, in the assay with K562, in the assay on HeLa and with DU-145 was more than 20 µM each time. Further, the IC50 in the assay on MCF7 was more than 20 µM.

As for `O=C1C[C@@H](c2ccc(-c3ccccc3)cc2)N2CCc3cc(OCc4ccccc4)c(OCc4ccccc4)cc3[C@@H]2C1` (relative stereo), the IC50 in the assay with PC-3, with RWPE-1, with MDA-MB-231, in the assay with K562, with HeLa and in the assay with DU-145 was more than 20 µM each time. Moreover, the IC50 with MCF7 was more than 20 µM.

Take `O[C@H]1C[C@@H](c2ccccc2)N2CCc3ccccc3[C@@H]2C1`: the IC50 in the assay with PC-3, in the assay on RWPE-1, with MDA-MB-231, in the assay with K562, in the assay with HeLa and in the assay on DU-145 was more than 20 µM each time. The IC50 in the assay with MCF7 was more than 20 µM.

In the case of `CC[C@@H]1CC(=O)C[C@H]2c3cc(OCc4ccccc4)c(OCc4ccccc4)cc3CCN12` (relative stereo), the IC50 in the assay on PC-3, with RWPE-1, with MDA-MB-231, with K562, in the assay on HeLa and in the assay with DU-145 was more than 20 µM each time. Further, in the assay with MCF7, the IC50 is more than 20 µM.

As for `COc1ccc([C@@H]2C[C@H](O)C[C@H]3c4cc(OCc5cc(F)cc(F)c5)c(OCc5cc(F)cc(F)c5)cc4CCN23)cc1OC`, the IC50 in the assay with PC-3, in the assay on RWPE-1, in the assay on MDA-MB-231, with K562, in the assay on HeLa and in the assay with DU-145 was more than 20 µM in each case. For the same compound, the IC50 with MCF7 is more than 20 µM.

On to `CCCCCCOc1cc2c(cc1OCCCCCC)[C@@H]1C[C@@H](O)C[C@@H](C)N1CC2`, for which the IC50 in the assay with PC-3, in the assay with RWPE-1, with MDA-MB-231, in the assay with K562, in the assay with HeLa and with DU-145 was more than 20 µM in each case. The IC50 in the assay with MCF7 is more than 20 µM.

`COc1ccc([C@@H]2C[C@H](O)C[C@H]3c4cc(OCc5ccccc5)c(OCc5ccccc5)cc4CCN23)cc1`: the IC50 in the assay with PC-3, with RWPE-1, with MDA-MB-231, with K562, with HeLa and in the assay with DU-145 was more than 20 µM throughout. In addition, the IC50 in the assay on MCF7 was more than 20 µM.

In the case of `COc1ccc([C@@H]2C[C@@H](O)C[C@H]3c4cc(OCc5ccccc5)c(OCc5ccccc5)cc4CCN23)cc1OC`, the half-inhibitory concentration (IC50) in the assay with PC-3 was 1.51 µM; in the assay on RWPE-1 it was 2.08 µM; in the assay with MDA-MB-231, 1.15 µM; in the assay on K562, 5.42 µM; with HeLa it was 3.46 µM; in the assay on DU-145 it was 1.59 µM. Besides, the IC50 in the assay on MCF7 is 2 µM.

On to `O[C@@H]1C[C@@H](c2ccccc2)N2CCc3ccccc3[C@@H]2C1`, for which the IC50 with PC-3, in the assay with RWPE-1, in the assay on MDA-MB-231, in the assay on K562, in the assay on HeLa and with DU-145 was more than 20 µM in each case. In the assay on MCF7, the IC50 was more than 20 µM.

As to `C[C@@H]1CC(=O)C[C@H]2c3cc(OCc4cc(C(F)(F)F)cc(C(F)(F)F)c4)c(OCc4cc(C(F)(F)F)cc(C(F)(F)F)c4)cc3CCN12` (relative stereo), the IC50 in the assay on PC-3, with RWPE-1, in the assay with MDA-MB-231, in the assay with K562, in the assay with HeLa and in the assay on DU-145 was more than 20 µM in each case. Also, the IC50 in the assay on MCF7 was more than 20 µM.
